Activity, inhibition and inhibition in vivo data for one molecule are collected here from ChEMBL document CHEMBL4837217, “Design, synthesis, in vitro and in vivo biological evaluation of pyranone-piperazine analogs as potent antileishmanial agents” (Eur J Med Chem, 2021).

Active and inactive are the calls of the source. The calls are words filed in the database; no cut-off is given here.

Assay [1] has as its system Leishmania donovani. Description: Induction of mitochondrial membrane potential dysfunction in Leishmania donovani MHOM/IN/80/Dd8 promastigotes assessed as cells with mitochondrial depolarization at 50 uM incubated for 24 hrs by JC1 staining based flow cytometry (reference value: 3.63%). The assay is classed as functional. The method, boiled down: (§1)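 Promastigotes (1 × 10^6 cells/mL) exposed to 50 µM for 24–72 h, or to IC50 for 72 h. CCCP (50 µM final) served as depolarization positive control. Cells washed, stained with JC-1 (2 µM final) 30 min at 37 °C, 5% CO2. Red-to-green fluorescence shift measured by flow cytometry.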

For assay [2], the system named is Leishmania donovani. The experiment in a line: Induction of apoptosis in Leishmania donovani MHOM/IN/80/Dd8 promastigotes assessed as late apoptotic cells at 50 uM measured after 48 hrs by Alexa fluor488-AnnexinV/PI staining based FACSCalibur flow cytometry analysis (reference value: 0.7%). It counts as functional.
The test system of assay [3] is Leishmania donovani. Description: Antileishmanial activity against log phase of Leishmania donovani MHOM/IN/80/Dd8 promastigotes assessed as reduction in cell viability at 25 uM incubated for 72 hrs by MTT assay. It counts as functional. The method, boiled down:
(§2)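 Log-phase luciferase-transfected L. donovani Dd8 promastigotes (M199 + 10% FBS, 24 °C) treated with compounds at 25 and 50 µM in DMSO, with 0.1% DMSO vehicle control. After 72 h, MTT added 4 h. Formazan dissolved in DMSO, read at 570 nm. Percent inhibition reported as mean ± SD of at least three independent experiments in replicate.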

Assay [4] relates to Leishmania donovani. Description: Antileishmanial activity against log phase of Leishmania donovani MHOM/IN/80/Dd8 promastigotes assessed as reduction in cell viability at 50 uM incubated for 72 hrs by MTT assay. It counts as functional. The method, boiled down:
as §2
(In general: Tetrazolium dyes change colour on reduction, which living cells bring about.)

The test system of assay [5] is Leishmania donovani. The experiment in a line: Induction of apoptosis in Leishmania donovani MHOM/IN/80/Dd8 promastigotes assessed as increase in cytochrome c release by measuring decrease in cytochrome c level in mitochondria at 50 uM incubated for 12 to 72 hrs by Western blot analysis. Conditions: time 12-72 hrs. It counts as functional, organism-based. The essentials:
(§3)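 Promastigotes treated with 50 µM for 12, 24, 48 and 72 h, then washed in PBS. Cell fractionation buffer applied 10 min on ice, cells homogenized, centrifuged 10,000 × g for 25 min at 4 °C. Cytosolic and mitochondrial fractions immunoblotted for cytochrome c. Loading controls were actin (cytosol) and COX-4 (mitochondria).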
On the technique in general: In western blotting, separated proteins are transferred to a membrane and probed.

The subject of assay [6] is Leishmania donovani. The experiment in a line: Induction of apoptosis in Leishmania donovani MHOM/IN/80/Dd8 promastigotes assessed as early apoptotic cells at 50 uM measured after 48 hrs by Alexa fluor488-AnnexinV/PI staining based FACSCalibur flow cytometry analysis (reference value: 10.3%). It counts as functional. For orientation: Flow cytometry measures light scatter and fluorescence of single cells or particles in a stream.

For assay [7], the system named is Leishmania donovani. The experiment in a line: Induction of mitochondrial membrane potential dysfunction in Leishmania donovani MHOM/IN/80/Dd8 promastigotes assessed as cells with mitochondrial depolarization at 50 uM incubated for 72 hrs by JC1 staining based flow cytometry (reference value: 3.63%). It counts as functional.
Assay [8] has as its system Leishmania donovani. Description: Induction of apoptosis in Leishmania donovani MHOM/IN/80/Dd8 promastigotes assessed as early apoptotic cells at 50 uM measured after 24 hrs by Alexa fluor488-AnnexinV/PI staining based FACSCalibur flow cytometry analysis (reference value: 10.3%). The assay is classed as functional.
Assay [9] relates to Leishmania donovani. Description: Induction of apoptosis in Leishmania donovani MHOM/IN/80/Dd8 promastigotes assessed as increase in cytochrome c release by measuring increase in cytochrome c level in cytosol at 50 uM incubated for 12 to 72 hrs by Western blot analysis. The assay is classed as functional, organism-based. The settings on record: time 12-72 hrs. The method, boiled down: as §3

Assay [10] has as its system Leishmania donovani. Description: Antileishmanial activity against Leishmania donovani MHOM/IN/80/Dd8 infected in BALB/c mouse assessed as reduction in intracellular amastigote burden in liver at 50 mg/kg, ip for 5 days and measured at 1 week post-treatment by Giemsa staining based assay relative to control. It counts as functional. The settings on record: MHOM/IN/80/Dd8, ip, 288 h, time 12 day. The method, boiled down: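 Female BALB/c mice (20–25 g), 5/group, infected iv with 2 × 10^7 stationary-phase L. donovani promastigotes. Infection confirmed at 2 wk, then 50 mg/kg ip daily for 5 consecutive days. Vehicle was 5% DMSO. Sacrificed day 7 post-treatment. Giemsa-stained liver/spleen impression smears counted as amastigotes/1000 nucleated cells, expressed as LDU (amastigotes per nucleated cell × organ weight in mg), compared with untreated infected controls.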

Assay [11] concerns Leishmania donovani. Description: Induction of apoptosis in Leishmania donovani MHOM/IN/80/Dd8 promastigotes assessed as late apoptotic cells at 50 uM measured after 72 hrs by Alexa fluor488-AnnexinV/PI staining based FACSCalibur flow cytometry analysis (reference value: 0.7%). The assay is classed as functional.
The test system of assay [12] is Leishmania donovani. Description: Induction of mitochondrial membrane potential dysfunction in Leishmania donovani MHOM/IN/80/Dd8 promastigotes assessed as cells with mitochondrial depolarization at IC50 incubated for 72 hrs by JC1 staining based flow cytometry (reference value: 6.6%). It counts as functional. The method, boiled down: as §1
The test system of assay [13] is Leishmania donovani. The experiment in a line: Antileishmanial activity against amastigote stage of Leishmania donovani MHOM/IN/80/Dd8 harboring luciferase gene infected in mouse J774 cells assessed as parasite growth inhibition at 25 uM incubated for 72 hrs by Steady-Glo reagent based luciferase assay. It counts as functional. The settings on record: MHOM/IN/80/Dd8, J774. The essentials: (§4)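 J774 murine macrophages, 4 × 10⁴ cells/well in RPMI with 10% FBS for 24 h, are infected for 24 h at 37 °C, 5% CO₂ with stationary-phase luciferase-transfected L. donovani Dd8 promastigotes at a 1:8 macrophage:parasite ratio. Compounds are dissolved in DMSO. Luminescence is read after Steady-Glo is added in PBS. IC₅₀ is taken from a four-parameter Hill nonlinear regression. Miltefosine is the reference.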

The test system of assay [14] is Leishmania donovani. The experiment in a line: Induction of apoptosis in Leishmania donovani MHOM/IN/80/Dd8 promastigotes assessed as DNA fragmentation by measuring bright green coloured positive apoptotic nuclei at 50 uM incubated for 72 hrs by TUNEL staining based confocal microscopic analysis. The assay is classed as functional, organism-based. The essentials: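 Log-phase promastigotes treated with 50 µM for 72 h, washed, adhered to poly-L-lysine slides and fixed in 4% paraformaldehyde. Permeabilized in ice-cold 70% ethanol 30 min. Labeled with TdT/BrdUTP 60 min at 37 °C, then Alexa Fluor 488 anti-BrdU 30 min and PI/RNase A 30 min. Imaged by confocal microscopy; vehicle was 0.1% DMSO.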

The subject of assay [15] is Leishmania donovani. The experiment in a line: Antileishmanial activity against amastigote stage of Leishmania donovani MHOM/IN/80/Dd8 harboring luciferase gene infected in mouse J774 cells assessed as parasite killing incubated for 72 hrs by Steady-Glo reagent based luciferase assay. Conditions: dose 3.12-50 µM. It counts as functional, organism-based. The method, boiled down:
as §4

In assay [16] the test system is Leishmania donovani. Description: Antileishmanial activity against amastigote stage of Leishmania donovani MHOM/IN/80/Dd8 harboring luciferase gene infected in mouse J774 cells assessed as parasite growth inhibition at 50 uM incubated for 72 hrs by Steady-Glo reagent based luciferase assay. The assay is classed as functional. The settings on record: MHOM/IN/80/Dd8, J774. The method, boiled down: as §4

The test system of assay [17] is Leishmania donovani. The experiment in a line: Induction of apoptosis in Leishmania donovani MHOM/IN/80/Dd8 promastigotes assessed as early apoptotic cells at 50 uM measured after 72 hrs by Alexa fluor488-AnnexinV/PI staining based FACSCalibur flow cytometry analysis (reference value: 10.3%). It counts as functional.
The subject of the next assay is Splenocyte. The experiment in a line: Immunomodulatory activity in BALB/c mouse infected with Leishmania donovani amastigotes assessed as decrease in IL-10 level in splenocytes supernatants at 50 mg/kg, ip for 5 days. It counts as functional, organism-based. The settings on record: time 5.0 day.

For orientation: inhibition means the drop in the measured response relative to a control, in per cent. By inhibition in vivo is commonly meant the percentage by which the read-out fell short of the control. Take `N#Cc1c(N2CCN(c3ccccc3O)CC2)cc(-c2ccccc2)oc1=O`: the Activity with Leishmania donovani [1] was found to be 32.9%; with Leishmania donovani [2], 2.3%; with Leishmania donovani [6], 39.1%; with Leishmania donovani [7], 86.9%; with Leishmania donovani [8], 15.4%; in the assay with Leishmania donovani [11], 13.1%. The Activity in the assay with Leishmania donovani [12] was 22.9%; in the assay with Leishmania donovani [15] it was “Dose-Dependent Effect”; with Leishmania donovani [17], 41.4%. In addition, the values for the inhibition at 25 µM with Leishmania donovani [3] and in the assay with Leishmania donovani [13] were 82.7% and 84.2%, respectively. Besides, the figures for the inhibition at 50 µM in the assay on Leishmania donovani [4] and in the assay on Leishmania donovani [16] were 85.2% and 95.7%, respectively. For the same molecule, the result with Leishmania donovani [5], in the assay on Leishmania donovani [9] and in the assay on Leishmania donovani [14] was Active. For the same molecule, the inhibition in vivo at 50 mg/kg in the assay with Leishmania donovani [10] was 67.3%. Besides, the outcome in the assay with Splenocyte was inactive.
